≈ marks a conversion by molar mass, not a printed value. One block for each compound: values may come before it.
Experiments:
Plasmodium falciparum [1] = assay: Antimalarial activity against drug-sensitive Plasmodium falciparum NF54 infected in human erythrocytes after 48 hrs by [3H]hypoxanthine assay; type: functional, organism-based
Plasmodium falciparum [2] = assay: Antimalarial activity against chloroquine-resistant Plasmodium falciparum K1 infected in human erythrocytes after 48 hrs by [3H]hypoxanthine assay; type: functional, organism-based
[3] = Clearance in mouse at 5 mg/kg, iv; type: ADME, organism-based; parameters: dose 5 mg/kg, route intravenous; details: in vivo
[4] = Solubility at pH 6.8; type: physicochemical; details: buffer
[5] = Lipophilicity, log P of the compound; type: physicochemical; details: octanol/water
Cytochrome P450 2C9 = Cytochrome P450 2C9 (Homo sapiens, UniProt P11712); assay: Inhibition of CYP2C9 in human liver microsome by LC-MS/MS analysis; type: ADME, microsomes
Cytochrome P450 3A4 = Cytochrome P450 3A4 (Homo sapiens, UniProt P08684); assay: Inhibition of CYP3A4 in human liver microsome by LC-MS/MS analysis; type: ADME, microsomes
Cytochrome P450 2D6 = Cytochrome P450 2D6 (Homo sapiens, UniProt P10635); assay: Inhibition of CYP2D6 in human liver microsome by LC-MS/MS analysis; type: ADME, microsomes
Plasmodium berghei [6] = assay: Antimalarial activity against Plasmodium berghei ANKA infected in NMRI mice (Mus musculus) assessed as reduction in parasitaemia at 30 mg/kg, perorally administered as single dose; type: functional; parameters: scale not given: the % may be the effect or the level left; details: route oral
Outline: (§1)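 P. berghei-infected mice, 5 per group, given compound orally in 10% ethanol, 30% PEG400, 6% vitamin E TPGS, as a single dose or daily for three days. Parasitemia is measured on day three and reported as percent reduction (activity).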

Plasmodium berghei [7] = assay: Antimalarial activity against Plasmodium berghei ANKA infected in NMRI mice (Mus musculus) assessed as host survival time at 30 mg/kg, perorally administered as single dose (reference value: 6 to 7 days); type: functional; details: route oral
Plasmodium berghei [8] = assay: Antimalarial activity against Plasmodium berghei ANKA infected in NMRI mice (Mus musculus) assessed as reduction in parasitaemia at 100 mg/kg, perorally administered as single dose; type: functional; parameters: scale not given: the % may be the effect or the level left; details: route oral; outline: as §1
Plasmodium berghei [9] = assay: Antimalarial activity against Plasmodium berghei ANKA infected in NMRI mice (Mus musculus) assessed as host survival time at 100 mg/kg, perorally administered as single dose (reference value: 6 to 7 days); type: functional; details: route oral
Plasmodium berghei [10] = assay: Antimalarial activity against Plasmodium berghei ANKA infected in NMRI mice (Mus musculus) assessed as reduction in parasitaemia at 10 mg/kg, perorally administered once daily for 3 days; type: functional; parameters: scale not given: the % may be the effect or the level left; details: route oral; outline: as §1
Plasmodium berghei [11] = assay: Antimalarial activity against Plasmodium berghei ANKA infected in NMRI mice (Mus musculus) assessed as host survival time at 10 mg/kg, perorally administered once daily for 3 days (reference value: 6 to 7 days); type: functional; details: route oral
Plasmodium berghei [12] = assay: Antimalarial activity against Plasmodium berghei ANKA infected in NMRI mice (Mus musculus) assessed as reduction in parasitaemia at 30 mg/kg, perorally administered once daily for 3 days; type: functional; parameters: scale not given: the % may be the effect or the level left; details: route oral; outline: as §1
Plasmodium berghei [13] = assay: Antimalarial activity against Plasmodium berghei ANKA infected in NMRI mice (Mus musculus) assessed as host survival time at 30 mg/kg, perorally administered once daily for 3 days (reference value: 6 to 7 days); type: functional; details: route oral
[14] = molecular target: Voltage-gated inwardly rectifying potassium channel KCNH2 (Homo sapiens, UniProt Q12809); assay: Binding affinity to human ERG
[15] = Cmax in mouse at 25 mg/kg, po; type: ADME, organism-based; parameters: dose 25 mg/kg, route oral; details: in vivo
Outline: (§2)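 Mouse pharmacokinetics. Plasma drug concentration was followed over time. Derived values: Cmax, Tmax, AUC extrapolated to infinity, terminal half-life, and oral bioavailability (F) from the oral and iv exposures.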

[16] = Tmax in mouse at 25 mg/kg, po; type: ADME, organism-based; parameters: dose 25 mg/kg, route oral; details: in vivo; outline: as §2
[17] = AUC (infinity) in mouse at 25 mg/kg, po; type: ADME, organism-based; parameters: time infinity, dose 25 mg/kg, route oral; details: plasma; outline: as §2
[18] = Half life in mouse at 25 mg/kg, po; type: ADME, organism-based; parameters: dose 25 mg/kg, route oral; details: in vivo; outline: as §2
Mus musculus = assay: Oral bioavailability in mouse at 25 mg/kg; type: ADME, organism-based; details: in vivo; outline: as §2
[19] = Clearance in mouse at 5 mg/kg, iv; details: in vivo
[20] = Half life in mouse at 5 mg/kg, iv; details: in vivo
[21] = Volume of distribution at steady state in mouse at 5 mg/kg, iv; details: in vivo, read-out: Vdss

Cytochrome P450 2D6, sequence (P10635 whole entry): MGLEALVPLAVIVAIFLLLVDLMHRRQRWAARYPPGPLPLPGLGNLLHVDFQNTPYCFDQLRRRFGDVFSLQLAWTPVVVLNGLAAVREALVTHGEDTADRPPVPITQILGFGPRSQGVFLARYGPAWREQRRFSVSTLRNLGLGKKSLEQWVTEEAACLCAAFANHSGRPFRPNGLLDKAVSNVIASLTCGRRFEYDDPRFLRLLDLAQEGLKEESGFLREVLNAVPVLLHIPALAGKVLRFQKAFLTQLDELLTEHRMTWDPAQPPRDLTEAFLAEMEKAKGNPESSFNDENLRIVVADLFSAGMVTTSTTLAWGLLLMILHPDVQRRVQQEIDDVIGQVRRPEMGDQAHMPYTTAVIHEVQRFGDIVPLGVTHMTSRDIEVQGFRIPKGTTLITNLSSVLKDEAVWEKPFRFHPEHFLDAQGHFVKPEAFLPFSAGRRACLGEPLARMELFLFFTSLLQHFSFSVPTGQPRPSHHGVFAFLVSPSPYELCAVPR
Cytochrome P450 2C9, sequence (P11712 whole entry): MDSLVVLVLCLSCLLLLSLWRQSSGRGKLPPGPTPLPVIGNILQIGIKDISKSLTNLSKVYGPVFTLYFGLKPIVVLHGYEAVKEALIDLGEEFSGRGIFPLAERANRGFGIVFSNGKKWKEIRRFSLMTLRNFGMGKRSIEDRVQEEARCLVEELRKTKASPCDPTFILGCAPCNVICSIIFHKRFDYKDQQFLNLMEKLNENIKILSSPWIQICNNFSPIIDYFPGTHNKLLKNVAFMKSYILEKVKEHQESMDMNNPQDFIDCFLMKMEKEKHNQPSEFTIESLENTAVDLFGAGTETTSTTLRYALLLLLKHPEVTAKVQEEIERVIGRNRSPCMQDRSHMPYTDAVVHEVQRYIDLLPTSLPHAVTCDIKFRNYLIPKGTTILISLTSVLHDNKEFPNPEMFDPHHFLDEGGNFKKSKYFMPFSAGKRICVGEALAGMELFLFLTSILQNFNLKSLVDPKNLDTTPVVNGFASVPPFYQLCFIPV
Cytochrome P450 3A4, sequence (P08684 whole entry): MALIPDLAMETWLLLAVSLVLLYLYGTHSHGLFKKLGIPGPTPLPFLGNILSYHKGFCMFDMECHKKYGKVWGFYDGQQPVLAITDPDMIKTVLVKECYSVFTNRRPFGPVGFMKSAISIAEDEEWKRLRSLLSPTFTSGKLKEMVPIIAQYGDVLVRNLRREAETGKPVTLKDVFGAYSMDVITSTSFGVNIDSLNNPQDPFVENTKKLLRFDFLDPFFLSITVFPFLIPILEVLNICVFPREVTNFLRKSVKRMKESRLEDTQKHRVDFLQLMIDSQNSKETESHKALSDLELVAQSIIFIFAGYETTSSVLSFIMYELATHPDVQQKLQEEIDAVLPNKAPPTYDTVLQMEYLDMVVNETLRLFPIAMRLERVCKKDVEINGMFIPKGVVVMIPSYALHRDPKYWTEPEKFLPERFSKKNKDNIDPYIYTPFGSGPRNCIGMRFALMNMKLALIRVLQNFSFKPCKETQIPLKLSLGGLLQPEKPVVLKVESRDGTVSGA
Voltage-gated inwardly rectifying potassium channel KCNH2, sequence (Q12809 whole entry): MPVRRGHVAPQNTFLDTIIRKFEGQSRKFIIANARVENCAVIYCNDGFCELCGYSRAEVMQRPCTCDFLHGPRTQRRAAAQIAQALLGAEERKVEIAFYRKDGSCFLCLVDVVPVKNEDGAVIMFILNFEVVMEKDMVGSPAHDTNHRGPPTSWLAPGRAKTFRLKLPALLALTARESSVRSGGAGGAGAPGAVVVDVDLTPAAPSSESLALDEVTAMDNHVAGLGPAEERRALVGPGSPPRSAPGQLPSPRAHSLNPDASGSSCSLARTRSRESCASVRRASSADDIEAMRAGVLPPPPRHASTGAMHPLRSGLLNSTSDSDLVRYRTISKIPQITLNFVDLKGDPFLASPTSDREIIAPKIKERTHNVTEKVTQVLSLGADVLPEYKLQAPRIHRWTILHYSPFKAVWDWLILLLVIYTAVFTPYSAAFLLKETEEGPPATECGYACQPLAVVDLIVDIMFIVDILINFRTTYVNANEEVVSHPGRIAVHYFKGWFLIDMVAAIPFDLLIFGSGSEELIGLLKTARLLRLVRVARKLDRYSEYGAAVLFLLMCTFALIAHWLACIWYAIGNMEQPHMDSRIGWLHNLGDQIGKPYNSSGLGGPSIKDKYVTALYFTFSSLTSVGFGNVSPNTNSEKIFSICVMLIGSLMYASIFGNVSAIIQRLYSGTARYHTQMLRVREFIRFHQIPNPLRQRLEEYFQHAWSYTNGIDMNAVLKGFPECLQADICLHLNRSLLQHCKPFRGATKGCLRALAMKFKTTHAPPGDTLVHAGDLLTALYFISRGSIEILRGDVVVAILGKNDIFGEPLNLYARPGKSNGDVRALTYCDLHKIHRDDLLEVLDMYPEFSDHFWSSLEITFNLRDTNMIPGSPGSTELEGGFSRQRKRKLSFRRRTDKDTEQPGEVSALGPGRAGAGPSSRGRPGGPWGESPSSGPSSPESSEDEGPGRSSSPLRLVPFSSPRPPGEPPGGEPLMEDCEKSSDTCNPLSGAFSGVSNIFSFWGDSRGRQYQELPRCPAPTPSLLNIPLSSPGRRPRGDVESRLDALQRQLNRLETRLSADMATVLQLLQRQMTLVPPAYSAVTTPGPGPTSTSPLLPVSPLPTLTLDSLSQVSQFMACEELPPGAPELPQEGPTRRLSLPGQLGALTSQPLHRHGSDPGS

SMILES: CC1(C)Cc2c([nH]c3ccccc23)C2(N1)C(=O)Nc1ccc(Cl)cc12 (stereo not given)
IC50 (Plasmodium falciparum [1]): 857 nM | IC50 (Plasmodium falciparum [2]): 819 nM

clearance [3]: 24 mL/min/kg | IC50 (Plasmodium falciparum [1]): 3 nM | solubility [4]: 140 µg/mL (≈ 393 µM) | logP [5]: 3.6 | IC50 (Cytochrome P450 2C9): 1720 nM | IC50 (Cytochrome P450 3A4): Not Active | IC50 (Cytochrome P450 2D6): Not Active
SMILES: C[C@H]1Cc2c([nH]c3ccc(F)cc23)[C@@]2(N1)C(=O)Nc1ccc(Cl)cc12

IC50 (Plasmodium falciparum [1]): 84 nM
SMILES: CC1CCc2c([nH]c3ccccc23)C2(N1)C(=O)Nc1ccc(Cl)cc12 (stereo not given)

SMILES: CC1CCc2c([nH]c3ccccc23)C2(N1)C(=O)Nc1ccc(Br)cc12 (stereo not given) [SPIROAZEPINEINDOLE]
IC50 (Plasmodium falciparum [1]): 90 nM

SMILES: C[C@H]1[C@H](OC(=O)CCC(=O)O)O[C@@H]2O[C@@]3(C)CC[C@H]4[C@H](C)CC[C@@H]1[C@@]24OO3 [ARTESUNATE]
Activity (Plasmodium berghei [6]): 95.6% | Survival (Plasmodium berghei [7]): 5.8 days | Activity (Plasmodium berghei [8]): 98% | Survival (Plasmodium berghei [9]): 7 days | Activity (Plasmodium berghei [10]): 96% | Survival (Plasmodium berghei [11]): 8.1 days | Activity (Plasmodium berghei [12]): 99% | Survival (Plasmodium berghei [13]): 12.2 days

SMILES: O=C1Nc2ccc(Cl)cc2C12NCCc1c2[nH]c2ccccc12 (stereo not given)
IC50 (Plasmodium falciparum [1]): 126 nM | IC50 (Plasmodium falciparum [2]): 104 nM

SMILES: O=C1Nc2ccc(Cl)cc2C12NCCCc1c2[nH]c2ccccc12 (stereo not given)
IC50 (Plasmodium falciparum [1]): 86 nM | IC50 (Plasmodium falciparum [2]): 83 nM

solubility [4]: 79 µg/mL (≈ 199 µM) | logP [5]: 3.9
SMILES: C[C@H]1CCc2c([nH]c3ccccc23)[C@@]2(N1)C(=O)Nc1ccc(Br)cc12

IC50 (Plasmodium falciparum [1]): 182 nM | IC50 (Cytochrome P450 2C9): > 10000 nM | IC50 (Cytochrome P450 3A4): Not Active | IC50 (Cytochrome P450 2D6): Not Active
SMILES: C[C@@H]1Cc2c([nH]c3ccc(F)cc23)[C@]2(N1)C(=O)Nc1ccc(Cl)cc12

IC50 (Plasmodium falciparum [1]): 116 nM | IC50 (Cytochrome P450 2C9): > 10000 nM | IC50 (Cytochrome P450 3A4): Not Active | IC50 (Cytochrome P450 2D6): Not Active
SMILES: C[C@@H]1Cc2c([nH]c3cc(Cl)ccc23)[C@]2(N1)C(=O)Nc1ccc(Cl)cc12

SMILES: C[C@@H]1Cc2c([nH]c3cc(Cl)c(F)cc23)[C@]2(N1)C(=O)Nc1ccc(Cl)cc12
clearance [3]: 2.58 mL/min/kg | IC50 (Plasmodium falciparum [1]): 77 nM | IC50 (Cytochrome P450 2C9): > 10000 nM | IC50 (Cytochrome P450 3A4): Not Active | IC50 (Cytochrome P450 2D6): Not Active

SMILES: CCN(CC)CCCC(C)Nc1ccnc2cc(Cl)ccc12 (stereo not given) [CHLOROQUINE]
Activity (Plasmodium berghei [6]): 99.5% | Survival (Plasmodium berghei [7]): 9 days | Activity (Plasmodium berghei [8]): 99.6% | Survival (Plasmodium berghei [9]): 12.5 days | Activity (Plasmodium berghei [10]): 99.8% | Survival (Plasmodium berghei [11]): 13.6 days | Activity (Plasmodium berghei [12]): 99.8% | Survival (Plasmodium berghei [13]): 14.3 days

IC50 (Cytochrome P450 2C9): 5420 nM | IC50 (Cytochrome P450 3A4): Not Active | IC50 (Cytochrome P450 2D6): Not Active
SMILES: C[C@H]1Cc2c([nH]c3cc(Cl)c(F)cc23)[C@@]2(N1)C(=O)Nc1ccc(Cl)cc12 [CIPARGAMIN]

SMILES: O=C1Nc2ccc(Cl)cc2C12NCCCCc1c2[nH]c2ccccc12 (stereo not given)
IC50 (Plasmodium falciparum [1]): > 5000 nM | IC50 (Plasmodium falciparum [2]): > 5000 nM

SMILES: C[C@@H]1CCc2c([nH]c3ccccc23)[C@]2(N1)C(=O)Nc1ccc(Br)cc12
IC50 (Plasmodium falciparum [1]): > 5000 nM

clearance [3]: 60.1 mL/min/kg | IC50 (Plasmodium falciparum [1]): 4 nM | solubility [4]: 8 µg/mL (≈ 21.5 µM) | logP [5]: 4.8 | IC50 (Cytochrome P450 2C9): 4110 nM | IC50 (Cytochrome P450 3A4): Not Active | IC50 (Cytochrome P450 2D6): Not Active
SMILES: C[C@H]1Cc2c([nH]c3cc(Cl)ccc23)[C@@]2(N1)C(=O)Nc1ccc(Cl)cc12
IC50 [14]: > 30000 nM

SMILES: C[C@H]1Cc2c([nH]c3cc(F)c(F)cc23)[C@@]2(N1)C(=O)Nc1ccc(Cl)cc12
Cmax [15]: 8.32 µM | Tmax [16]: 2 h | AUC(0-inf) [17]: 71.4 µM·h | half-life [18]: 3.18 h | F (Mus musculus): 53% | clearance [3]: 8.53 mL/min/kg | Survival (Plasmodium berghei [7]): 12 days | Survival (Plasmodium berghei [9]): 13 days | Survival (Plasmodium berghei [11]): 17.2 days | Survival (Plasmodium berghei [13]): 29.4 days | IC50 (Plasmodium falciparum [1]): 0.2 nM | solubility [4]: 170 µg/mL (≈ 455 µM) | logP [5]: 4 | IC50 [14]: > 30000 nM | IC50 (Cytochrome P450 2C9): 7350 nM | IC50 (Cytochrome P450 3A4): Not Active | IC50 (Cytochrome P450 2D6): Not Active | clearance [19]: 8.53 mL/min/kg | half-life [20]: 2.94 h | Vd [21]: 1.6 L/kg

clearance [3]: 4.14 mL/min/kg | IC50 (Plasmodium falciparum [1]): 83 nM | IC50 (Cytochrome P450 2C9): > 10000 nM | IC50 (Cytochrome P450 3A4): Not Active | IC50 (Cytochrome P450 2D6): Not Active
SMILES: C[C@@H]1Cc2c([nH]c3cc(F)c(F)cc23)[C@]2(N1)C(=O)Nc1ccc(Cl)cc12

Reference: ChEMBL document CHEMBL1155453, “Spirotetrahydro beta-carbolines (spiroindolones): a new class of potent and orally efficacious compounds for the treatment of malaria” (J Med Chem, 2010)
